Results collected from several papers.
Lines come from different studies, so protocols differ.
Observed: DPPH scavenging

| SMILES | test | conditions | inhibition [%] |
| --- | --- | --- | --- |
| Cc1ccc(N(O)N=Nc2ccc(S(=O)(=O)Nc3onc(C)c3C)cc2)cc1 | absorbance | 300 µg/mL | 32.6 |
| Oc1ccc(Br)cc1C=NCCN1CCOCC1 | absorbance | 40 µM | 10.1 |
| CCN(O)N=Nc1ccc(S(=O)(=O)Nc2nccs2)cc1 | absorbance | 240 µg/mL | 25.2 |
| O=C1O[C@H]([C@@H](O)CO)C(O)=C1O | – | 50 µg/mL | 77.6 |
| Cc1ccc(C(C)C)cc1NC(=O)COC(=O)c1cc(O)cc(O)c1 | – | 100 µg/mL | 7.12 |
| COc1cc(C=Cc2cc(-c3ccc(N(C)C)cc3)nc(O)n2)ccc1O | – | 12.5 µg/mL | 39.4 |
| Cc1ccc(C(C)C)cc1NC(=O)COC(=O)/C=C/c1ccc(Cl)cc1 | – | 100 µg/mL | 7.5 |
| O=C1O[C@H]([C@@H](O)CO)C(O)=C1O | absorbance | 40 µM | 41.6 |
| CCN(O)N=Nc1ccc(S(=O)(=O)Nc2cc(C)on2)cc1 | absorbance | 300 µg/mL | 40.5 |
| Cc1ccc(C(C)C)cc1NC(=O)COC(=O)/C=C/c1ccc(O)cc1 | – | 100 µg/mL | 8.51 |
| CCN(O)N=Nc1ccc(S(=O)(=O)Nc2onc(C)c2C)cc1 | absorbance | 60 µg/mL | 10.9 |
| COc1cc(C=CC(=O)CC(c2ccc([N+](=O)[O-])cc2)n2ccnc2)ccc1O (stereo not drawn) | – | 25 µg/mL | 50.7 |
| Cc1cc(NS(=O)(=O)c2ccc(N=NN(O)c3ccccc3)cc2)no1 | absorbance | 20 µg/mL | 21.8 |
| Cc1ccc(C(C)C)cc1NC(=O)COC(=O)c1ccc(O)c(O)c1 | – | 100 µg/mL | 91.8 |
| COc1cc(C=CC(=O)CC(c2ccc(N(C)C)cc2)n2ccnc2)ccc1O (stereo not drawn) | – | 50 µg/mL | 65.2 |
| Cc1ccc(C(C)C)cc1NC(=O)COC(=O)c1cccc(O)c1 | – | 100 µg/mL | 25.2 |
| Cc1ccc(N(O)N=Nc2ccc(S(=O)(=O)Nc3cc(C)on3)cc2)cc1 | absorbance | 240 µg/mL | 29.7 |
| COc1cc(C=Cc2cc(-c3ccccc3)nc(O)n2)ccc1O | – | 25 µg/mL | 50 |
